Data published in PubChem BioAssay.
Inconclusive results are not listed.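 How the source made its calls, unless noted: active means viability increase at or above a cutoff of the median across tested compounds plus 3 SD (cut at about 8.5% in these data, passing the limit was not always enough); inconclusive means some gains above the cutoff, reason not given; inactive means the rest.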

Experiments:
[1] = S. cerevisiae growth inhibition in permissive medium (OD615), pilot counter-assay for S. cerevisiae lifespan shortening project, permissive growth control (AID 705;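 active means growth inhibition above 25% in both replicates, a cutoff set 3 SD above the mean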); settings: OD615, 24 h, at 10 µM, stronger effect = higher value
Outline: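 assay system = Saccharomyces cerevisiae strain carrying genetically modified DeaD replicative-lifespan system | medium = SC raffinose/galactose permissive medium | dosing = 10 µM single dose, 0.25% DMSO | schedule = 24 h compound exposure at 30 °C after 4 h pre-growth | measured by = OD at 615 nm | read-out basis = growth inhibition from lowered OD615 after 24 h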

[2] = S. cerevisiae growth inhibition in restrictive medium, OD615, pilot screen, restrictive growth control, yeast lifespan reduction project (AID 706;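 active means growth inhibition above a set limit, 3 SD over mean compound inhibition, in both replicates, cut at about 43% in these data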;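 further: modified DeaD lifespan yeast strain shifted to restrictive glucose medium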); settings: OD615, 48 h, at 10 µM, stronger effect = higher value
Outline: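 Buffer or medium: CSMM-D glucose medium. Material: genetically modified Saccharomyces cerevisiae, DeaD replicative lifespan assay strain. Times: 48 h compound exposure at 30 °C. Measured by: optical density at 615 nm.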

[3] = doxorubicin toxicity protection in MRP-1 cells – H69AR cells, CellTiter-Glo, duplicate, MRP-1 activator project, pilot screen (AID 807); settings: H69AR viability with doxorubicin, CellTiter-Glo luminescence; at 10 µM; stronger effect = higher value;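 further: compound pretreatment 18-22 h then 72 h combined with doxorubicin; 0% = doxorubicin alone and 100% = vehicle without doxorubicin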
[4] = viability of HCT116 without oncogenic beta-catenin – human colon tumor cells, pilot screen (AID 823;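 active means cell viability at or below a set limit in both duplicate runs, the limit being the all-compound median minus 4 SD, cut at about 23% in these data, passing the limit was not always enough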;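 further: 0% = wells killed by 20 µM Hyamine and 100% = untreated DMSO cell wells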); settings: HCT116 beta-catenin knockout viability, CellTiter-Glo, 60 h; at 10 µM; stronger effect = lower value
[5] = viability of PTEN-null HCT116 cells – cell-based, HCT116 clonal line, CellTiter-Glo, pilot screen (AID 824;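 active means viability at or below 27.92% in each of two runs, the all-compound median minus 4 SD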;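 further: 0% = 20 µM Hyamine control and 100% = vehicle cell control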); settings: HCT116 PTEN-deleted viability, 60 h, at 10 µM, stronger effect = lower value
[6] = RAM pathway blockade in budding yeast – dse1pr::URA3 reporter, 5-FOA selection, pilot screen (AID 869;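 active means inhibition over a set limit, the all-compound mean plus 3 SD, in both replicate runs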;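 further: 0% = DMSO wells with no growth and 100% = 10 µM 1-NA-PP1 with full growth; RAM network block rescues cells from 5-FOA so hits raise OD615 growth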); settings: S. cerevisiae dse1pr::URA3 5-FOA growth, OD615, 2 d; at 10 µM; stronger effect = higher value; strain carries analog-sensitive mutant Cbk1 kinase
[7] = RAM signaling pathway blockade in yeast – S. cerevisiae, Pdr1DBD-CYC8 efflux-inhibited sensitized strain, primary screen (AID 1298;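 active means RAM network inhibition above 8.4% in each of two replicates, 3 SD over the compound average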;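 further: 0% = DMSO untreated cells without growth and 100% = 10 µM 1-NA-PP1 full growth; higher means more yeast growth rescued from 5-FOA killing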); settings: S. cerevisiae cbk1-as DSE1-URA3 strain, 5-FOA growth OD615, 2 d; at 50 µM; stronger effect = higher value

CCc1ccc(C2CC(=O)NC(SCC(=O)OC(C)C)=C2C#N)cc1 (stereo not given)
inactive: growth inhibition [1] -13.8% | growth inhibition [2] -4.45% | viability increase [3] 0.08% | viability [4] 78.9% | viability [5] 79.5% | inhibition [6] 1.15% | RAM network inhibition [7] 2.6%

Cc1c(C(=O)NCCCN2CCOCC2)sc2nc(-c3ccccc3)cn12
inactive: growth inhibition [1] -10.7% | growth inhibition [2] -11.8% | viability increase [3] -1.59% | viability [4] 92.2% | viability [5] 96% | inhibition [6] 3.44% | RAM network inhibition [7] -0.37%

Cc1ccc(C(=O)NCCn2cc(SCC(=O)Nc3cc(C)on3)c3ccccc32)cc1
inactive: growth inhibition [1] -3.4% | growth inhibition [2] 9.18% | viability increase [3] 1.75% | viability [4] 87.4% | viability [5] 96.9% | inhibition [6] 0.015% | RAM network inhibition [7] 0.42%

CCCC(C(=O)N1CCOCC1)N1C(=O)C2C3C=CC(C3)C2C1=O (stereo not given)
inactive: growth inhibition [1] -8.63% | growth inhibition [2] 3.61% | viability increase [3] 0.84% | viability [4] 99% | viability [5] 99% | inhibition [6] 0.215% | RAM network inhibition [7] -0.83%

CCOC(=O)N1CCC(N2C(=O)c3cc(C(=O)NC4CCCCC4)ccc3C2O)CC1 (stereo not given)
inactive: growth inhibition [1] -2.13% | growth inhibition [2] -0.895% | viability increase [3] -3.03% | viability [4] 94.5% | viability [5] 88.1% | inhibition [6] 0.045% | RAM network inhibition [7] 3.81%

COc1ccc(CCNC(=O)CCn2c(=O)oc3ccccc32)cc1
inactive: growth inhibition [1] -5.1% | growth inhibition [2] -14% | viability increase [3] -1.45% | viability [4] 109% | viability [5] 99.7% | inhibition [6] -0.205% | RAM network inhibition [7] 2.7%

Cc1cc(NC(=O)NC2(C(F)(F)F)Oc3ccc(Cl)cc3O2)no1 (stereo not given)
inactive: growth inhibition [1] -3.33% | growth inhibition [2] -23% | viability increase [3] -5.78% | viability [4] 32.6% | viability [5] 42.5% | inhibition [6] 3.26% | RAM network inhibition [7] 7.87%

CCC(CC)C(=O)NCCc1cc2ccc(C)c(C)c2[nH]c1=O
inactive: growth inhibition [1] -14.2% | growth inhibition [2] -21.4% | viability increase [3] -1.66% | viability [4] 103% | viability [5] 96.6% | inhibition [6] 1.66% | RAM network inhibition [7] 2.56%

Cc1ccc2[nH]c(=O)c3cc(C(=O)N(C)Cc4ccco4)sc3c2c1
inactive: growth inhibition [1] -11.6% | growth inhibition [2] -4.44% | viability increase [3] -5.5% | viability [4] 71.4% | viability [5] 67.5% | inhibition [6] -0.255% | RAM network inhibition [7] -1.79%

Cc1ccc(CCN2C(=O)CCC2(C)C(=O)NC2CCCC2)cc1 (stereo not given)
inactive: growth inhibition [1] -7.04% | growth inhibition [2] -1.27% | viability increase [3] -4.22% | viability [4] 97.5% | viability [5] 100% | inhibition [6] 1.19% | RAM network inhibition [7] 5.93%

CCC(Sc1nc2ccccc2[nH]1)C(=O)Nc1cc(C)on1 (stereo not given)
inactive: growth inhibition [1] -13% | growth inhibition [2] -17.9% | viability increase [3] 1.02% | viability [4] 100% | viability [5] 101% | inhibition [6] 1.1% | RAM network inhibition [7] -0.37%

O=S(=O)(NCc1cccnc1)c1ccc(Cl)c(Cl)c1
inactive: growth inhibition [1] -0.945% | growth inhibition [2] -19.6% | viability increase [3] -0.3% | viability [4] 98.9% | viability [5] 93.8% | inhibition [6] 0.75% | RAM network inhibition [7] 4.18%

Cc1cc(NC(=O)CSc2nc3c([nH]c4ccccc43)c(=O)n2-c2cccc(C(F)(F)F)c2)no1
inactive: growth inhibition [1] -8.72% | growth inhibition [2] -3.21% | viability increase [3] -4.01% | viability [4] 75.1% | viability [5] 66.7% | inhibition [6] 2.41% | RAM network inhibition [7] 1.08%

C=CCn1c(N(C)C)nc2c1c(=O)[nH]c(=O)n2C
inactive: growth inhibition [1] -8.42% | growth inhibition [2] -12.5% | viability increase [3] 1.25% | viability [4] 109% | viability [5] 100% | inhibition [6] 2.38% | RAM network inhibition [7] 4.26%

COCCN(CCOC)C(=O)c1cc2sc3ccccc3c2s1
inactive: growth inhibition [1] -6.12% | growth inhibition [2] -4.95% | viability increase [3] 0.72% | viability [4] 92.4% | viability [5] 90.4% | inhibition [6] 0.11% | RAM network inhibition [7] 0.31%
